One data set relates to U-251. Nature of the data set: Growth inhibition of human U251 cells after 48 hrs by sulforhodamine B assay. Format: functional. In a few lines: (§1)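 Cells in 96-well plates were exposed for 48 h at 37 °C in 5% CO2 to compounds at 0.25, 2.5, 25 and […] in DMSO/RPMI. Doxorubicin was the positive control at […]. Cells were then fixed with 50% trichloroacetic acid and stained with sulforhodamine B, with protein read at 540 nm. TGI (the concentration where T = T0) was taken by non-linear regression of each cell line's concentration-response curve.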

In the next data set the test system is MCF7. Nature of the data set: Growth inhibition of human MCF7 cells after 48 hrs by sulforhodamine B assay. Format: functional. The method, boiled down:
as §1

The nature of data set [1]: Growth inhibition of human NCI/ADR cells after 48 hrs by sulforhodamine B assay. Format: functional. The method, boiled down:
as §1

For the next data set, the system named is 786-0. Nature of the data set: Growth inhibition of human 786-0 cells after 48 hrs by sulforhodamine B assay. In kind it is functional. The method, boiled down: as §1
Another data set has as its system NCI-H460. Nature of the data set: Growth inhibition of human NCI-H460 cells after 48 hrs by sulforhodamine B assay. In kind it is functional. The method, boiled down:
as §1

In a further data set the test system is OVCAR-3. In words: Growth inhibition of human OVCAR3 cells after 48 hrs by sulforhodamine B assay. Format: functional. In a few lines: as §1
The subject of the next data set is HT-29. Nature of the data set: Growth inhibition of human HT-29 cells after 48 hrs by sulforhodamine B assay. Format: functional. In a few lines: as §1
Data set [2] can be described thus: Growth inhibition of human HaCaT cells after 48 hrs by sulforhodamine B assay. Format: cell-based. The method, boiled down: as §1

On to `COc1ccc(/C=C/C2CC=CC(=O)O2)cc1` (racemic), for which the GI in the data set with U-251 came to 20.6 µM; in the data set with MCF7, 25.5 µM; in data set [1], 17.3 µM; with 786-0 it was 21.6 µM; with NCI-H460 it was 28.3 µM; in the data set with OVCAR-3 it was 61.5 µM. Also, the GI in the data set with HT-29 was determined as 33.7 µM. In addition, net growth in data set [2] stopped (TGI at 48 h) at 58.8 µM.
On to `COc1ccc(/C=C/C2CC=CC(=O)O2)c(OC)c1` (racemic), for which the GI in the data set on U-251 worked out at 4.6 µM; with MCF7, 5.4 µM; in data set [1], 8.8 µM; with 786-0 it was 4.1 µM; in the data set on NCI-H460, 6 µM; with OVCAR-3, 5.6 µM. The GI in the data set on HT-29 was 6.6 µM. In data set [2], this molecule showed a TGI at 48 h of 15.8 µM.
`COc1ccc(/C=C/C2CC=CC(=O)O2)cc1OC` (racemic): the GI was determined as 23.9 µM in the data set on U-251; 7.8 µM in the data set on MCF7; 11.6 µM in data set [1]; 10.9 µM in the data set with 786-0; 14.6 µM in the data set with NCI-H460; 16.8 µM in the data set on OVCAR-3. The molecule also came in with a GI in the data set with HT-29 of 17.2 µM. For the same molecule, in data set [2], the total growth inhibition concentration (TGI) at 48 h worked out at 63 µM.
For the molecule `COc1cc(/C=C/C2CC=CC(=O)O2)cc(OC)c1` (racemic), the GI worked out at 8.1 µM in the data set with U-251; 9.5 µM in the data set with MCF7; 8.9 µM in data set [1]; 10.6 µM in the data set on 786-0; 9 µM in the data set on NCI-H460; 19.1 µM with OVCAR-3. In addition, the GI in the data set with HT-29 stood at 8.2 µM. In data set [2], this molecule had a TGI at 48 h of 8.8 µM.
Take `COc1cc(/C=C/C2CC=CC(=O)O2)cc(OC)c1OC` (racemic): the GI in the data set with U-251 is 25.1 µM; in the data set with MCF7 it was 15.3 µM; in data set [1], 35.1 µM; in the data set with 786-0, 18.5 µM; with NCI-H460, 28.8 µM; in the data set with OVCAR-3 it was 44.9 µM. This molecule yielded a GI in the data set on HT-29 of 18.8 µM. Besides, the TGI at 48 h in data set [2] was 21.6 µM.
As for `COc1cc(OC)c(OC)cc1/C=C/C1CC=CC(=O)O1` (racemic), the GI with U-251 amounted to 11.5 µM; in the data set with MCF7, 3.8 µM; in data set [1] it was 9.4 µM; with 786-0, 6 µM; in the data set on NCI-H460 it was 9.8 µM; in the data set with OVCAR-3, 7.2 µM. Besides, the GI with HT-29 amounted to 15.9 µM. This molecule gave a TGI at 48 h in data set [2] of 46.9 µM.
Regarding `COc1cccc2c1C(=O)c1c(O)c3c(c(O)c1C2=O)C[C@@](O)(C(=O)CO)C[C@@H]3O[C@H]1C[C@H](N)[C@H](O)[C@H](C)O1` [DOXORUBICIN], the GI in the data set on U-251 was determined as 2.4 µM; in the data set with MCF7, 3.7 µM; in data set [1] it was 13.5 µM; in the data set with 786-0, 2.1 µM; in the data set on NCI-H460 it was 1.3 µM; in the data set on OVCAR-3, 6.3 µM. This molecule also yielded a GI with HT-29 of 13.9 µM. This molecule also showed a TGI at 48 h in data set [2] of 0.8 µM.
As to `O=C1C=CC[C@H](/C=C/c2ccccc2)O1` [GONIOTHALAMIN], the GI in the data set on U-251 came to 13.7 µM; in the data set with MCF7, 12.7 µM; in data set [1] it was 8 µM; in the data set with 786-0, 14.8 µM; in the data set with NCI-H460, 13.6 µM; in the data set with OVCAR-3 it was 14.2 µM. The molecule further showed a GI with HT-29 of 13.9 µM. Besides, in data set [2], the TGI at 48 h amounted to 27.7 µM.

These data come from ChEMBL document CHEMBL2034868, “Synthesis of methoxylated goniothalamin, aza-goniothalamin and γ-pyrones and their in vitro evaluation against human cancer cells” (Bioorg Med Chem, 2012).
